Assay outcomes (PubChem BioAssay)
KCNQ1 pot: potentiators or activators of human KCNQ1 potassium channel | P51787 | CHO-K1 KCNQ1, thallium flux FluxOR fluorescence; stronger effect = higher value | B-score at 10 µM | 0.35% of 310,000 active | AID 2648;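 active = fluorescence ratio B-score, a plate-corrected score, at least three library SD, with initial intensity B-score within 5 SD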
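System: Stable KCNQ1 CHO-K1 line | Incubation: 90 min dye loading and 20 min compound exposure, both at room temperature | Measure: Ratio B score | Medium: Assay buffer for compound exposure, DMSO matched across wells | Compound dosing: Single-concentration screen | Probe or stimulus: K+/Tl+ depolarizing stimulus | Measured by: Kinetic FluxOR fluorescence, 10 s baseline plus 110 s post-stimulus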
hERG rescue: compounds protecting human hERG from proarrhythmic drug block; CHO-hERG, FluxOR thallium flux, dofetilide IC70 present; activation (rescue from dofetilide block), less the hit threshold, % at 10 µM; 0.51% of 310,000 active;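 active = activation above the mean of controls blocked by dofetilide plus 5 SD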;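 note: thallium influx through hERG after potassium depolarization seen as dye fluorescence rise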
KCNQ1 block: inhibitors of human KCNQ1 potassium channel. AID 2642. B-score at 10 µM. CHO-K1 KCNQ1, FluxOR thallium flux fluorescence; stronger effect = higher value. P51787. 1.3% of 310,000 active;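 active = compounds whose thallium flux B-score, printed positive for inhibition, exceeds three library SD while starting fluorescence stays within three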;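 note: channel opened by potassium depolarization with thallium stimulus after 20 min compound exposure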
KCNK9 inh: inhibitors of human KCNK9 two-pore domain potassium channel | 1.2% of 310,000 active | B-score at 10 µM | HEK293 KCNK9, FluxOR thallium flux fluorescence; stronger effect = lower value | AID 488922 | Q9NPC2;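 active = ratio B-score over 3 SD below the library mean, with starting fluorescence within 5 SD of its mean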;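 note: negative B-score means less thallium flux so channel inhibition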
Cl transport mod: modulates chloride dependent transport by human KCC2. Q9H2X9. 2.2% of 190,000 active. KCC2 cells, thallium flux FluoZin-2 fluorescence. B-score of Tl+ flux slope (higher = more flux/activation; lower = inhibition) at 10 µM;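 active = thallium flux slope and its plate-corrected score both differing from the plate sample mean at a set confidence after two filtering rounds, in either direction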;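 note: slope of fluorescence scaled to starting intensity during 10 to 20 s after thallium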
KCNK3 inh: human KCNK3 channel inhibition, primary screen; O14649; CHO-KCNK3 thallium flux, FluxOR fluorescence; stronger effect = lower value; B-score at 10 µM; 0.84% of 340,000 active; AID 602410;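 active = B-score under library mean minus 4 SD, starting fluorescence ratio at most library mean plus 5 SD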;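 note: more negative B-score means stronger inhibition of thallium flux through KCNK3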
Target sequence (O14649 whole entry, looked up): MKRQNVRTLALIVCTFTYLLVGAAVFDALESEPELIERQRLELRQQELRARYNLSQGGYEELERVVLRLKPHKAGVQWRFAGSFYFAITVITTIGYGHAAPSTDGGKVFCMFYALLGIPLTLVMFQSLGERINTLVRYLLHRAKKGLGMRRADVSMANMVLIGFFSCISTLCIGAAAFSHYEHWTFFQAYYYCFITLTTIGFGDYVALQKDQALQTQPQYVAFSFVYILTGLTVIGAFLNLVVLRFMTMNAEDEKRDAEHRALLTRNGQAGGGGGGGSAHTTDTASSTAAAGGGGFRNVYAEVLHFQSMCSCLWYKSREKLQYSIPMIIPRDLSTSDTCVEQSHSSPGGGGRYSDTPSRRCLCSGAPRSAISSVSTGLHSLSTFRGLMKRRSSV
Numbers without * were called inactive; i = inactive; . = no result given. Only some compounds are listed: those with a hit (about 4.1% of all), similar ones and a draw of the others.

SMILES	KCNQ1 pot	hERG rescue	KCNQ1 block	KCNK9 inh	Cl transport mod	KCNK3 inh
CCOC(=O)c1c(NC(=O)Cn2nnc3ccccc32)sc2c1CCC(C)C2 (stereo not given)	i	-5	i	i	.	i
Cc1ccc(-n2c(=S)[nH]c3sc4c(c3c2=O)CCc2ccccc2-4)cc1	i	-6	i	i	9.1*	i
O=C(NC(=S)Nc1cccnc1)c1cc2ccccc2o1	23*	15*	i	i	88*	i
S=C(NCC1CCCCC1)Nc1cccnc1	i	-4	i	i	0.39	i
FC(F)Sc1ccc(NC(=S)NC(c2ccccc2)c2ccccc2)cc1	i	-43	11*	i	1.1	i
CCCn1c(/C=N/Nc2nc3ccccc3[nH]2)nc2ccccc21	.	.	.	.	-0.778	i
CCOc1ccccc1NC(=O)C(=O)CC(=O)c1ccc(OC)cc1	14*	15.1*	i	i	.	i
O=C1c2ccccc2CCCC12N=NCC2c1cccc2ccccc12 (stereo not given)	i	-18	i	-7.6*	-0.012	i
COc1ccc(/C=C/C(=O)NC(=S)NNC(=O)Cc2cccs2)cc1	i	-13	i	i	1.8	i
COc1ccc(Cl)cc1NS(=O)(=O)c1cccc(C(=O)NCC(C)(C)N2CCOCC2)c1	.	.	.	.	.	-8.97*
CCOc1ccc(/C=C/C(=O)c2cc(Br)ccc(=O)c2O)cc1	.	.	.	.	30.8*	i
O=C(/C=C/c1cccs1)NC(=S)NNC(=O)c1ccccc1O	i	-12	i	i	12*	i
O=C(/C=C/c1cccs1)NC(=S)Nc1ccccc1	i	-6	i	i	.	i
COc1ccc(S(=O)(=O)N2CCCCC2)cc1NC(=O)C1CC(=O)N(Cc2ccccc2)C1 (stereo not given)	.	.	.	.	.	i
C=CCNC(=S)N1CCC(C(=O)c2ccc(Cl)cc2)CC1	i	-4	i	i	.	i
CCOc1ccc(N=C2NC(=O)S/C2=C\c2ccc(Cl)cc2)cc1	i	11.1*	i	i	.	i
CCc1ccc(/C=c2\s/c(=C\C(=O)C(C)(C)C)[nH]c2=O)cc1	i	4	i	i	7*	i
Cc1ccccc1/C=c1\s/c(=C\C(=O)C(C)(C)C)[nH]c1=O	i	0	i	i	10*	i
CCOC(=O)c1c(NC(=O)C(C)NCc2ccco2)sc2c1CCC(C)C2 (stereo not given)	i	-11	6*	i	0.38	i
Clc1ccc(-c2nnc(CSc3nnc(-c4cccs4)n3Cc3ccccc3)o2)cc1	i	-21	8*	i	-1.6	-8.8*
Cc1ccc(C(=O)NCCSCc2ccc(Cl)cc2Cl)cc1[N+](=O)[O-]	i	-7	8*	i	-0.91	i
O=C(Nc1cccnc1)c1ccc([N+](=O)[O-])s1	.	.	.	.	.	i
COc1ccc(-n2c(=S)[nH]c3sc4c(c3c2=O)CCN(C)C4)cc1	i	-14	i	i	0.17	.
CC(C)CC1NC(=O)N(CC(=O)N(C)C2CCCCC2)C1=O (stereo not given)	.	.	.	.	.	i
CC(C)(C)C(=O)/C=c1\[nH]c(=O)/c(=C\c2ccc(F)cc2)s1	i	-11	i	-8*	.	i
SMILES	KCNQ1 pot	hERG rescue	KCNQ1 block	KCNK9 inh	Cl transport mod	KCNK3 inh
FC(F)Sc1ccc(NC(=S)NCC2CCCCC2)cc1	i	-16	9*	-7.3*	-1.4	i
Cc1ccccc1NCCC(=O)Nc1ccc(Cl)cc1	i	-11	i	i	.	i
COc1cc(OC)c(OC)cc1CN1CCSCC1	i	-8	i	i	.	i
COc1ccc(/C=C/C(=O)NC(=S)NNC(=O)c2ccco2)cc1OC	i	-15	i	i	.	i
COc1ccc(CN(C(=O)CSc2nnc(-c3ccccc3C)o2)c2ccc(F)cc2)cc1	i	-15	6*	i	-0.84	i
CC(=O)Nc1ccc(NC(=S)NC(=O)c2cc3ccccc3o2)cc1	i	-6	i	i	0.1	i
COc1ccc(/C=C(\NC(=O)c2ccc(OC)cc2)C(=O)Nc2ccccc2C(=O)O)cc1	i	-6	i	i	.	i
COC(=O)c1ccc(CO/N=C/c2cccc([N+](=O)[O-])c2)cc1	i	-1	i	-6.7*	.	i
COc1ccc(-n2cnc3ccccc3c2=O)c([N+](=O)[O-])c1	i	5.5*	i	i	.	i
O=C(CN1CCOCC1)Nc1ccc(Cl)c(Cl)c1	i	5.9*	i	i	.	i
COc1ccc(C(=O)NNC(=S)NC(=O)/C=C/c2cccs2)cc1	i	-12	i	i	13*	i
CCN1CCN(C(=O)C(Cc2ccccc2)NC(=O)c2ccc(Cl)c(S(=O)(=O)N(C)C)c2)CC1 (stereo not given)	.	.	.	.	.	i
CC(C)(O)CC[C@H](OC(=O)c1ccccc1)[C@](C)(O)[C@H]1CC[C@@]2(O)C3=CC(=O)[C@@H]4C[C@@H](O)[C@H](O)C[C@]4(C)C3CC[C@]12C (stereo not given in full)	i	-5	i	i	.	i
COC(=O)CN(C)C(=O)c1ccc2nc(Cc3cccc(Cl)c3)oc2c1	i	-6	i	i	.	i
CNS(=O)(=O)c1cccc(C(=O)OCc2cc(=O)oc3c(C)c(O)ccc23)c1	i	-11	i	i	.	i
CN(C(=S)Nc1ccc(SC(F)F)cc1)C(c1ccccc1)c1ccccc1	i	-11	10*	i	.	i
COc1ccc(/C=C/C(=O)NC(=S)NNC(=O)c2ccco2)cc1	i	-12	i	i	11*	i
CC(C)N(Cc1ccccc1)C(=S)NC(=O)C1(C)CC1(Cl)Cl (stereo not given)	26*	21.1*	i	i	84.6*	i
O=C(CSc1nnc(-c2c[nH]c3ccccc23)o1)N(Cc1ccccc1)c1ccc(F)cc1	i	-10	i	i	0.98	i
CCCCC(C(=O)NC1CCCC1)N(C(=O)c1snc(C(N)=O)c1N)c1ccc(OCC)cc1 (stereo not given)	i	-7	i	i	.	i
O=C(COc1ccccc1)NC(=S)N1CCc2ccccc21	10*	4.9*	i	i	56.5*	i
O=C1/C(=C/c2cccc(F)c2)Oc2cc(O)ccc21	i	-8	14*	i	.	i
CCc1c(C)nc(N2CCN(c3cccc(OC)c3)CC2)[nH]c1=O	i	-2	i	i	.	i
COCCn1c(SCc2ccc(C(=O)OC)o2)nc2ccccc2c1=O	.	.	.	.	.	i
